{"data": "Experimental data from different studies", "target": "MAP/microtubule affinity-regulating kinase 3 (MARK3, Homo sapiens, UniProt P27448)", "effect on": "enzyme activity", "mode": "inhibitor", "note": "Protocols differ between the studies behind these lines."}
{"method": "radiometric", "concentration": "1 µM", "remaining activity [%]": 115, "Structure (SMILES)": "NS(=O)(=O)c1ccc(CNc2ccnc(Nc3cccc(NC(=O)N4CCCC4)c3)n2)cc1"}
{"concentration": "10 µM", "remaining activity [%]": 100, "Structure (SMILES)": "Nc1nc(NC2CCCCC2)sc1C(=O)c1ccccc1"}
{"method": "radiometric", "concentration": "1 µM", "remaining activity [%]": 98, "Structure (SMILES)": "COc1cc(Nc2cnc(C#N)c(O[C@H](C)CN(C)C)n2)ncc1-c1cnn(C)c1"}
{"concentration": "10 µM", "remaining activity [%]": 102, "Structure (SMILES)": "Cc1sc(C(=O)NC2COC2)cc1-n1cc(NC(=O)Nc2c(F)cccc2Cl)cn1"}
{"method": "radiometric", "concentration": "1 µM", "remaining activity [%]": 96, "Structure (SMILES)": "CC(C)(C)c1nc(-c2cccc(NS(=O)(=O)c3c(F)cccc3F)c2F)c(-c2ccnc(N)n2)s1"}
{"concentration": "10 µM", "remaining activity [%]": 112, "Structure (SMILES)": "CC(C)(C)C(=O)c1sc(NC2CCCCC2)nc1N"}
{"concentration": "10 µM", "remaining activity [%]": 94, "Structure (SMILES)": "FC(F)c1nc2ccccc2n1-c1nc(N2CCOCC2)nc(N2CCOCC2)n1"}
{"method": "radiometric", "concentration": "1 µM", "remaining activity [%]": 112, "Structure (SMILES)": "NS(=O)(=O)c1ccc(CNc2nc(Nc3cccc(NC(=O)N4CCCC4)c3)ncc2C2CC2)cc1"}
{"concentration": "5 µM", "remaining activity [%]": 99.3, "Structure (SMILES)": "O=C(Nc1cnn(-c2csc(C(=O)NC3COC3)c2)c1)Nc1c(F)cccc1Cl"}
{"method": "radiometric", "concentration": "1 µM", "remaining activity [%]": 105, "Structure (SMILES)": "Cc1nn(CC(F)(F)F)cc1Nc1ncc(Br)c(NCc2ccc(S(N)(=O)=O)cc2)n1"}
{"concentration": "23.5 nM", "remaining activity [%]": 83, "Structure (SMILES)": "Cc1ccc(C(=O)Nc2ccc(CN3CCN(C)CC3)c(C(F)(F)F)c2)cc1C#Cc1cnc2cccnn12"}
{"concentration": "1 µM", "remaining activity [%]": 101, "Structure (SMILES)": "CC(C)(O)[C@H]1CC[C@H](Nc2ccc3ncc(-c4cccc(C(F)(F)F)c4)n3n2)CC1"}
{"method": "radiometric", "concentration": "1 µM", "remaining activity [%]": 68, "Structure (SMILES)": "NS(=O)(=O)c1ccc(CNc2nc(Nc3cccc(CN4CCOCC4)c3)ncc2Br)cc1"}
{"concentration": "10 µM", "remaining activity [%]": 100, "Structure (SMILES)": "Cn1c(=O)n(-c2ccc(C(C)(C)C#N)cc2)c2c3cc(-c4cnc5ccccc5c4)ccc3ncc21"}
{"concentration": "1 µM", "remaining activity [%]": 98, "Structure (SMILES)": "COc1cc(Cl)c(C(=O)N[C@@H](CN[C@H]2CC[C@@H](N)CC2)Cc2ccc(C#N)cc2)cc1-c1ccc(CN[C@H](C)c2ccc(C)cc2)o1"}
{"method": "radiometric", "concentration": "1 µM", "remaining activity [%]": 16, "Structure (SMILES)": "Brc1cnc(Nc2cccc(CN3CCOCC3)c2)nc1NCCc1c[nH]cn1"}
{"method": "radiometric", "concentration": "1 µM", "remaining activity [%]": 99, "Structure (SMILES)": "CC(C)(C)c1nc2c(s1)c1nc(N)ncc1c1ccc(NS(=O)(=O)c3c(F)cccc3F)c(F)c12"}
